Jurkat NFkB inh = lowers PMA/ionomycin-induced NF-kB signal in Jurkat cells | PMA/ionomycin-induced NF-kB luciferase reporter, luminescence | inhibition, % at 4 µM | 330,000 tested, 0.53% active | AID 435003; in the data active means inhibition above about 50%
H9c2 TAG inh = reduces triacylglycerol accumulation in H9c2 cells. inhibition, % at 12.5 µM. 230,000 tested, 0.66% active. Nile Red lipid (TAG) fluorescence; cells loaded with 200 µM oleic acid. AID 651582;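 active means pattern-corrected inhibition of lipid staining of at least 50% with the nuclear-stain viability signal not falling by more than 50%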;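 further: 0% = DMSO wells and 100% = triacsin C control wells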
697 NFkB inh = inhibitors of the PMA/ionomycin-induced NF-kB reporter in 697 B cells; 697 B-cell NF-kB luciferase reporter, 16 h; AID 435022; inhibition, % at 4 µM; 330,000 tested, 0.33% active; in the data active means inhibition above about 35%
aSyn UTR inh = MLPCN primary screen, SNCA 5' untranslated region | alpha-synuclein 5'UTR reporter, inhibitor activity | inhibition, % (tested at 7.5 µM) | 300,000 tested, 0.82% active; in the data active means inhibition above about 60%;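 further: H4 neuroglioblastoma cells stably carrying SNCA 5'UTR luciferase fusion; 0% = DMSO wells and 100% = positive control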
Hep lipid drop = modulators of hepatic lipid droplet formation. AML12 mouse hepatocytes, oleate lipid droplets, BODIPY imaging. inhibition, % at 6.5 µM. AID 1656. 240,000 tested, 0.4% active;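 active means lipid droplet intensity inhibited by at least 50%, with more than 500 cells counted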
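Assay system: AML12 mouse liver cells | Compound: 6.5 µM single-point dosing | Schedule: Overnight exposure | Technique: Fluorescence imaging, 20x objective, two fields per well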
APP transl inh = APP translation inhibition; SH-SY5Y APP 5'UTR-luciferase reporter, luminescence; inhibition, % at 2 µM; 190,000 tested, 0.82% active; AID 1285;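 active means inhibition above a set limit, derived from the sample mean plus 3 SD, cut at about 45% in these data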
697 NFkB conf = lowers PMA/ionomycin-induced NF-kB signal in 697 B cells; shares compounds with 697 NFkB inh; 697 B-cell NF-kB luciferase, 16 h; inhibition, % at 4 µM; 2,000 tested, 35% active; AID 449746; in the data active means inhibition mostly above about 28%, no sharp cut-off; inactive means mostly below about 22%
An asterisk follows results filed as active; i = inactive; · = no result given. Compounds with a hit are over-represented: about 1.9% of the library has one in this group of screens.

SMILES | Jurkat NFkB inh | H9c2 TAG inh | 697 NFkB inh | aSyn UTR inh | Hep lipid drop | APP transl inh | 697 NFkB conf
COc1cc(C(=O)NC(C)c2ccccc2)ccc1OCC(=O)N1CCOCC1 (stereo unspecified) | 0 | -2 | 15 | · | · | · | ·
COc1ccc(Cn2c(C3CC3)nc3ccc(NC(C)=O)cc3c2=O)cc1 | -131 | 1 | -254 | -121 | · | -142 | -199
CC1=CC(C)(C)Nc2ccc(OC(=O)CCN3C(=O)c4ccccc4C3=O)cc21 | 15 | 54* | 41* | 24 | 2 | 32 | 14
COc1ccc(/C=C2/SC(=S)N(CCCC(=O)Nc3ccc(O)cc3)C2=O)cc1 | -16 | 0 | 71* | 68* | -4 | · | 79*
CC1C(=O)C(C)(C)C(=O)OC1c1ccccc1 (stereo unspecified) | 8 | 1 | 0 | 3 | 5 | · | ·
CCCN1C(=O)c2ccccc2NC1c1ccc(Cl)c(Cl)c1 (stereo unspecified) | -10 | · | -4 | 49 | -3 | · | ·
O=C(COc1ccccc1)Nc1ccc(S(=O)(=O)Nc2ncccn2)cc1 | -14 | -12 | 4 | -8 | 41 | -4 | ·
Cc1c(CC(=O)NCCC(=O)O)c(=O)oc2cc3oc4c(c3cc12)CCCC4 | 16 | · | 17 | 8 | -26 | · | ·
Cc1ccc(S(=O)(=O)N(C)C[C@@H]2OCc3cn(nn3)CCCC(=O)N([C@@H](C)CO)C[C@H]2C)cc1 | · | 7 | · | · | · | · | ·
C[C@H]1CN([C@@H](C)CO)C(=O)CCCn2nncc2CO[C@H]1CN(C)C(=O)NC1CCCCC1 | · | 10 | · | · | · | · | ·
O=C(COC(=O)CCSc1ccccc1)NCc1ccc(F)cc1 | -2 | -1 | -10 | 18 | 1 | -7 | ·
CC(=O)CSc1nc2ccc(Nc3nc(N4CCOCC4)nc(N4CCOCC4)n3)cc2s1 | -19 | · | -38 | -48 | -12 | 11 | ·
Cc1cccc(NS(=O)(=O)c2cc(C(=O)N3CCCCCC3)ccc2C)c1 | 2 | -7 | 17 | 12 | -25 | · | ·
Cc1ccc2nc(NC(=O)c3cccs3)sc2c1 | -138 | -26 | -434 | · | · | -163 | -455
CCn1c(=O)cc(SCC(=O)N2CCCCC2)c2ccccc21 | 24 | · | 58* | 18 | · | -9 | 42*
CSc1ccc(Cl)c(C(=O)Nc2ccc(Cl)cn2)c1 | 29 | -9 | 1 | 31 | -4 | 24 | ·
Cc1nc([N+](=O)[O-])c(Sc2nc3ccc([N+](=O)[O-])cc3[nH]2)n1Cc1ccccc1 | 5 | · | 36* | 7 | 20 | -4 | 30*
Cc1ccc(N2C(=O)N(CC(=O)N3CCOCC3)C(=O)C2C)cc1 (stereo unspecified) | 3 | -5 | 1 | 14 | -4 | 1 | ·
CC(C)COc1ccc(-c2nnc(-c3ccco3)o2)cc1 | -132 | · | -263 | 86* | 1 | -187 | -139
CC(=O)Nc1ccc(S(=O)(=O)NCCC(=O)NCC2COc3ccccc3O2)cc1 (stereo unspecified) | 15 | -8 | 4 | 2 | 0 | · | ·
Cc1ccc(-c2c[n+]3c(n2-c2ccccc2)CCC3)cc1 | 41 | 4 | -28 | -2 | -58 | · | ·
CCOC(=O)C(=CNc1cc(C)ccc1C)C(=O)OCC | 1 | · | 38* | 6 | · | 8 | 29*
CCCCNC(=O)c1c(N)n(/N=C/c2ccccn2)c2nc3ccccc3nc12 | -1 | · | 47* | -60 | · | -2 | 44*
COc1ccc(/C=C2/SC(=S)N(CCC(=O)O)C2=O)cc1 | 45 | · | 74* | 98* | · | 50* | 75*
O=C1CC=Nc2ccc([N+](=O)[O-])cc21 | · | 0 | · | · | · | · | ·
SMILES | Jurkat NFkB inh | H9c2 TAG inh | 697 NFkB inh | aSyn UTR inh | Hep lipid drop | APP transl inh | 697 NFkB conf
COC(=O)C1CCN(S(=O)(=O)c2c[nH]c(=O)[nH]c2=O)CC1 | · | -3 | · | · | · | · | ·
O=C(O)c1ccc(N/N=C/c2cc3cc4c(cc3nc2Cl)OCCO4)cc1 | -103 | 29 | -493 | 8 | 8 | · | -480
COc1ccc(-c2cc(-c3cccs3)nc(OC)c2C#N)cc1OC | 26 | -28 | 1 | -12 | -4 | 5 | ·
Cn1c(SCC(=O)Nc2cc(Cl)cc(Cl)c2)nnc1-c1ccc2nonc2c1 | 6 | 14 | 38* | 26 | -1 | · | 26
CC(C)c1ccc(S(=O)(=O)N2CCN(C(C)C(=O)Nc3ccccc3-c3ccccc3)CC2)cc1 (stereo unspecified) | 15 | · | 35* | 11 | -1 | -25 | 15
O=[N+]([O-])c1ccc(NC(c2ccccc2)c2ccc3cccnc3c2O)cc1 (stereo unspecified) | · | 32 | · | · | · | · | ·
COc1ccc(N2CCN(C(c3cccs3)C(C)NS(C)(=O)=O)CC2)cc1 (stereo unspecified) | -22 | · | -13 | 7 | -4 | -18 | ·
C/C(=N\NC(=O)c1ccc(O)cc1)c1ccc(NC(=O)Cc2ccccc2)cc1 | -20 | -12 | -10 | · | 10 | · | ·
Cc1onc(-c2ccccc2)c1C(=O)NC(=S)NNC(=O)c1ccc(O)cc1 | 16 | · | 4 | 32 | 8 | 18 | ·
CC(C)(C)c1ccc(C(=O)N2CCC2(C)C(=O)Nc2cnc3ccccc3c2)cc1 (stereo unspecified) | · | -7 | · | · | · | · | ·
Cc1nc2cc(-c3cccc(F)c3)nn2c(C)c1CCC(=O)N1CCN(c2ccccn2)CC1 | 16 | 2 | 48* | 46 | 23 | · | 28
COc1ccc(-n2c(-c3ccc(Cl)cc3)c[n+]3c2CCc2ccccc2-3)cc1 | 21 | -24 | 56* | -15 | -45 | -8 | 92*
CCOC(=O)c1ccc2c(c1)n(CC)c(/C=C/Nc1ccccc1)[n+]2CC | 46 | · | -21 | -5 | · | -1 | ·
O=C(c1cccs1)N(Cc1nc2sc3c(c2c(=O)[nH]1)CCCC3)C1CCCC1 | -15 | -5 | -324 | -14 | 1 | 4 | -300
FC(F)c1nc2nc(Cl)c(Cl)nc2[nH]1 | · | -1 | · | · | · | · | ·
CC1CN(S(=O)(=O)c2ccc(C(=O)Nc3nc(-c4cc5ccccc5o4)cs3)cc2)CC(C)O1 (stereo unspecified) | 43 | -8 | 74* | -16 | -5 | 7 | 51*
CCn1c(=O)cc(SCC(=O)N2CCC(C)CC2)c2ccccc21 | 11 | · | 59* | -4 | · | -17 | 45*
Cc1ccccc1-c1nnc(SCc2ccccc2)o1 | -89 | -63 | -72 | -191 | -16 | -44 | ·
Cc1ccccc1-c1cc(C(=O)Nc2sc(C(=O)OC(C)C)c(C)c2C#N)c2ccccc2n1 | 16 | · | 37* | 27 | 11 | 12 | 43*
Cc1cccc(S(=O)(=O)c2c(N)n(-c3ccccc3)c3nc4ccccc4nc23)c1 | 12 | · | -2 | 17 | 0 | -7 | ·
Cc1[nH]c2ccc(C(=O)N3CCN(c4cccc(Cl)c4)CC3)cc2c1C | 17 | · | -6 | -8 | 0 | · | ·
COc1ccc2sc3ccccc3c(=O)c2c1OC | -32 | -5 | -8 | -145 | · | -24 | ·
Cc1cc(C)c2c(c1)/C(=N/NS(=O)(=O)c1ccccc1)CCC2 | 2 | -17 | -7 | 18 | -3 | 18 | ·
Cc1ccc(/C=C2\SC(=S)N(CC(=O)Nc3cccnc3)C2=O)cc1 | 1 | · | -1 | 17 | 3 | -8 | ·
CCc1nc(CN2CCCC(C(=O)c3ccc4c5c(cccc35)CC4)C2)c(C)[nH]1 (stereo unspecified) | 7 | 23 | -12 | 31 | -32 | -4 | ·

Assay outcomes deposited in PubChem by several laboratories.
